Values after ≈ are worked out from the molar mass of the structure shown.
Key:
Assay type in all cases: functional
[1] = Antioxidant activity assessed as nitric oxide radical scavenging activity after 150 mins
Outline: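 10 mM sodium nitroprusside (4 mL), PBS pH 7.4 (1 mL) and sample or ascorbic acid in DMSO (1 mL, 12.5–100 µg/mL), incubated 150 min at 25 °C. Nitrite detected with sulphanilic acid (5 min) then naphthylethylenediamine (30 min, diffused light). Read at […]. Triplicate. % inhibition = [1 − (Vt/Vc)] × 100. IC50 derived from it.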

[2] = Antioxidant activity assessed as hydrogen peroxide scavenging activity after 10 mins
Outline: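 H2O2 (20 mM) in PBS pH 7.4. 1 mL of sample or ascorbic acid in methanol (12.5–100 µg/mL) added to 2 mL H2O2 solution. A230 read after 10 min. % inhibition = [1 − (Vt/Vc)] × 100. Triplicate, averaged. IC50 derived from % inhibition across concentrations.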

[3] = Antioxidant activity assessed as inhibition of lipid peroxidation using egg lecithin liposomes incubated for 1 hr
Outline: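 Egg lecithin (3 mg/mL, phosphate buffer pH 7.4) sonicated 10 min to form liposomes. Sample or ascorbic acid (12.5–100 µg/mL) added. Peroxidation induced with FeCl3 and L-ascorbic acid, 1 h at 37 °C. Stopped with HCl/TCA/TBA/BHA, boiled 15 min, centrifuged, supernatant read at 532 nm. Triplicate. % inhibition vs control. IC50 derived.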

[4] = Antioxidant activity assessed as potassium ferricyanide ion reducing power after 20 mins
Outline: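 Oyaizu method. Samples or ascorbic acid in DMF (12.5–100 µg/mL) mixed with 0.2 M phosphate buffer pH 6.6 and 1% potassium ferricyanide, 20 min at 50 °C. 10% TCA added, centrifuged. Supernatant mixed with water and 0.1% FeCl3, read at 700 nm. % = [(Vt/Vc) − 1] × 100. IC50 derived.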

[5] = Antiinflammatory activity assessed as inhibition of albumin denaturation at 100 ug/ml by UV-visible spectrophotometry
Outline: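 Compounds dissolved in minimal DMF, diluted in PBS pH 7.4 (final DMF <2.5%). 1 mL test solution (100 µg/mL) plus 1 mL 1% albumin in PBS, 15 min at 27 ± 1 °C, then heated 10 min at 60 ± 1 °C. After cooling, turbidity read at 660 nm. % inhibition = [(Vt/Vc) − 1] × 100 against a no-drug control. Triplicate, averaged. Diclofenac standard.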

[6] = test system: Metaphire posthuma; assay: Anthelmintic activity against Pheretima posthuma assessed as time taken for complete parasite paralysis at 0.1% w/v
Outline: (§1)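 Earthworms (Pheretima posthuma) exposed to test solutions at 0.1, 0.2 and 0.5% w/v; time in minutes to complete paralysis (worms motionless) recorded. Albendazole as standard. Mean of three determinations ± S.D.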

[7] = test system: Metaphire posthuma; assay: Anthelmintic activity against Pheretima posthuma assessed as time taken for complete parasite paralysis at 0.2% w/v; outline: as §1
[8] = test system: Metaphire posthuma; assay: Anthelmintic activity against Pheretima posthuma assessed as time taken for complete parasite paralysis at 0.5% w/v; outline: as §1
[9] = test system: Metaphire posthuma; assay: Anthelmintic activity against Pheretima posthuma assessed as time taken for parasite death at 0.1% w/v
Outline: (§2)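 Earthworms (Pheretima posthuma, spelled Perituma posthuma in text) exposed to test compounds at 0.1, 0.2 and 0.5% w/v. Albendazole served as standard, with an untreated control. Paralysis was recorded as the time until worms became motionless, then time to death was recorded, in minutes. Each value is the mean of three determinations with S.D.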

[10] = test system: Metaphire posthuma; assay: Anthelmintic activity against Pheretima posthuma assessed as time taken for parasite death at 0.2% w/v; outline: as §2
[11] = test system: Metaphire posthuma; assay: Anthelmintic activity against Pheretima posthuma assessed as time taken for parasite death at 0.5% w/v; outline: as §2
[12] = test system: Escherichia coli; assay: Antimicrobial activity against Escherichia coli at 25 ug/ml by agar plate diffusion technique; conditions: read-out: IZ
Outline: (§3)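 Agar plate diffusion against E. coli, P. aeruginosa, S. aureus and B. subtilis, with compounds at 25, 50 and 100 µg/mL. Streptomycin as standard.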

[13] = test system: Escherichia coli; assay: Antimicrobial activity against Escherichia coli at 50 ug/ml by agar plate diffusion technique; conditions: read-out: IZ; outline: as §3
[14] = test system: Escherichia coli; assay: Antimicrobial activity against Escherichia coli at 100 ug/ml by agar plate diffusion technique; conditions: read-out: IZ; outline: as §3
[15] = test system: Pseudomonas aeruginosa; assay: Antimicrobial activity against Pseudomonas aeruginosa at 25 ug/ml by agar plate diffusion technique; conditions: read-out: IZ; outline: as §3
[16] = test system: Pseudomonas aeruginosa; assay: Antimicrobial activity against Pseudomonas aeruginosa at 50 ug/ml by agar plate diffusion technique; conditions: read-out: IZ; outline: as §3
[17] = test system: Pseudomonas aeruginosa; assay: Antimicrobial activity against Pseudomonas aeruginosa at 100 ug/ml by agar plate diffusion technique; conditions: read-out: IZ; outline: as §3
[18] = test system: Bacillus subtilis; assay: Antimicrobial activity against Bacillus subtilis at 25 ug/ml by agar plate diffusion technique; conditions: read-out: IZ; outline: as §3
[19] = test system: Bacillus subtilis; assay: Antimicrobial activity against Bacillus subtilis at 50 ug/ml by agar plate diffusion technique; conditions: read-out: IZ; outline: as §3
[20] = test system: Bacillus subtilis; assay: Antimicrobial activity against Bacillus subtilis at 100 ug/ml by agar plate diffusion technique; conditions: read-out: IZ; outline: as §3
[21] = test system: Staphylococcus aureus; assay: Antimicrobial activity against Staphylococcus aureus at 25 ug/ml by agar plate diffusion technique; conditions: read-out: IZ; outline: as §3
[22] = test system: Staphylococcus aureus; assay: Antimicrobial activity against Staphylococcus aureus at 50 ug/ml by agar plate diffusion technique; conditions: read-out: IZ; outline: as §3
[23] = test system: Staphylococcus aureus; assay: Antimicrobial activity against Staphylococcus aureus at 100 ug/ml by agar plate diffusion technique; conditions: read-out: IZ; outline: as §3
[24] = test system: Candida albicans; assay: Antimicrobial activity against Candida albicans at 25 ug/ml by paper disc method; conditions: read-out: IZ
Outline: (§4)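 Paper disc method against A. niger and C. albicans, with compounds at 25, 50 and 100 µg/mL. Amphotericin-B as standard.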

[25] = test system: Candida albicans; assay: Antimicrobial activity against Candida albicans at 50 ug/ml by paper disc method; conditions: read-out: IZ; outline: as §4
[26] = test system: Candida albicans; assay: Antimicrobial activity against Candida albicans at 100 ug/ml by paper disc method; conditions: read-out: IZ; outline: as §4
[27] = test system: Aspergillus niger; assay: Antimicrobial activity against Aspergillus niger at 25 ug/ml by paper disc method; conditions: read-out: IZ; outline: as §4
[28] = test system: Aspergillus niger; assay: Antimicrobial activity against Aspergillus niger at 50 ug/ml by paper disc method; conditions: read-out: IZ; outline: as §4
[29] = test system: Aspergillus niger; assay: Antimicrobial activity against Aspergillus niger at 100 ug/ml by paper disc method; conditions: read-out: IZ; outline: as §4

SMILES | IC50 [1] [mg/L] | IC50 [2] [mg/L] | IC50 [3] [mg/L] | IC50 [4] [mg/L] | inhibition [5] [%] | Time [6] [min] | Time [7] [min] | Time [8] [min] | Time [9] [min] | Time [10] [min] | Time [11] [min] | zone of inhibition at 25 µg/mL [12] [mm] | zone of inhibition at 50 µg/mL [13] [mm] | zone of inhibition at 100 µg/mL [14] [mm] | zone of inhibition at 25 µg/mL [15] [mm] | zone of inhibition at 50 µg/mL [16] [mm] | zone of inhibition at 100 µg/mL [17] [mm] | zone of inhibition at 25 µg/mL [18] [mm] | zone of inhibition at 50 µg/mL [19] [mm] | zone of inhibition at 100 µg/mL [20] [mm] | further results
CCOC(=O)c1cnn(-c2nc(-c3ccco3)c(C#N)c(=O)n2C)c1N | 108 (≈ 305 µM) | 104 (≈ 294 µM) | 116 (≈ 327 µM) | 91 (≈ 257 µM) | 42.2 | 47.26 | 42.22 | 45.98 | 58.76 | 55.23 | 54.82 | 13 | 14.2 | 18 | 9.19 | 12.1 | 19.9 | 12.9 | 14.1 | 18.3 | zone of inhibition at 25 µg/mL [21]: 10.9 mm; zone of inhibition at 50 µg/mL [22]: 14.1 mm; zone of inhibition at 100 µg/mL [23]: 17.7 mm; zone of inhibition at 25 µg/mL [24]: 10.9 mm; zone of inhibition at 50 µg/mL [25]: 12.3 mm; zone of inhibition at 100 µg/mL [26]: 18 mm; zone of inhibition at 25 µg/mL [27]: 10.1 mm; zone of inhibition at 50 µg/mL [28]: 13.1 mm; zone of inhibition at 100 µg/mL [29]: 20.4 mm
Cn1c(NN)nc(-c2ccccc2O)c(C#N)c1=O | 46 (≈ 179 µM) | 30 (≈ 117 µM) | 34 (≈ 132 µM) | 38 (≈ 148 µM) | 34.4 | 35.42 | 33.85 | 30.13 | 50.13 | 37.1 | 44.1 | 8.39 | 9.58 | 11.2 | 7.27 | 9.17 | 13 | 9.81 | 13.8 | 22.2 | zone of inhibition at 25 µg/mL [21]: 10.6 mm; zone of inhibition at 50 µg/mL [22]: 12.2 mm; zone of inhibition at 100 µg/mL [23]: 17.7 mm; zone of inhibition at 25 µg/mL [24]: 9.62 mm; zone of inhibition at 50 µg/mL [25]: 12.5 mm; zone of inhibition at 100 µg/mL [26]: 17.7 mm; zone of inhibition at 25 µg/mL [27]: 8.24 mm; zone of inhibition at 50 µg/mL [28]: 10.6 mm; zone of inhibition at 100 µg/mL [29]: 16.5 mm
CSc1nc(-c2cccc(O)c2O)c(C#N)c(=O)n1C | 53 (≈ 183 µM) | 37 (≈ 128 µM) | 41 (≈ 142 µM) | 48 (≈ 166 µM) | 44.1 | 58.04 | 62.28 | 50.1 | 65.29 | 65.5 | 61.02 | 7.28 | 8.78 | 10.4 | 7.67 | 8.12 | 12.7 | 13 | 15.8 | 24.4 | zone of inhibition at 25 µg/mL [21]: 8.7 mm; zone of inhibition at 50 µg/mL [22]: 10.6 mm; zone of inhibition at 100 µg/mL [23]: 13.6 mm; zone of inhibition at 25 µg/mL [24]: 9.48 mm; zone of inhibition at 50 µg/mL [25]: 13.9 mm; zone of inhibition at 100 µg/mL [26]: 21 mm; zone of inhibition at 25 µg/mL [27]: 8.4 mm; zone of inhibition at 50 µg/mL [28]: 10.8 mm; zone of inhibition at 100 µg/mL [29]: 17.1 mm

Source: ChEMBL document CHEMBL1821590, “Novel dihydropyrimidines and its pyrazole derivatives: synthesis and pharmacological screening” (Eur J Med Chem, 2011)
